RORA inh – RORA (human) inhibition | CHO-K1 Gal4-RORA LBD luciferase reporter, luminescence | inhibition, % at 10 µM | P35398 | AID 561 | actives 0.43% (n = 65,000);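 active = inhibition above the mean of all tested compounds plus 3 SD, cut at about 52% in these data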;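 also: 0% = RORA-transfected cells with DMSO and 100% = mock-transfected cells lacking RORA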
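Material: transiently transfected CHO-K1 cells, Gal4-DBD/human RORA-LBD fusion plus 5xGal4-luciferase reporter; doses: single concentration per compound, 10 µM final; incubation: 20 h at 37 °C; detection: luminescence from basal luciferase reporter expression; read-out: % inhibition of basal luciferase versus +RORA/-RORA DMSO controls; replication: tested once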
* hit, by the source's call. The entries come from a sample that favours hits as a whole.

SMILES	RORA inh
O=C1CN=C(c2ccccc2)c2oc3ccc(Br)cc3c2N1	10.0
O=c1[nH]c2ccccc2n1CCCN1CCC(n2c(=O)[nH]c3cc(Cl)ccc32)CC1	14.2
CC(C)C(=O)N1CCN(CCN=Cc2c(O)n(C)c(=O)n(C)c2=O)CC1	5.4
CC[C@@H]1C(=O)OC[C@@H]1Cc1cncn1C	8.7
Cn1c2ccccc2c2c(C(=O)N3CCC4(CC3)OCCO4)cn(C3CCCCC3)c(=O)c21	0.0
CC(=O)C1(c2ccccc2)CCNCC1	-4.6
CC(C(=O)N1CCC2(CC1)OCCO2)C1Sc2ccccc2NC1=O (stereo unspecified)	10.5
Nc1ccc(S(=O)(=O)N2CC3CC(C2)c2cccc(=O)n2C3)cc1 (stereo unspecified)	-10.5
CCn1nc(-c2cccs2)nc2c(=O)n(C)c(=O)nc1-2	90.7*
COc1cc2nc(CN3CC=C(c4ccccc4)CC3)[nH]c(=O)c2cc1OC	80.3*
